Paper PMC3990230 (Journal of medicinal chemistry, 2010)

Assays:
NF-κB = NF-κB translocation assay; format: cell-based, Human; conditions: A549 cells, TNFα induced
IKK = format: cell-based, Human; conditions: A549 cells, TNFα induced, Western blot
In short: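 A549 cells were pretreated with test compound at varying concentrations (4 hr), then stimulated with TNFα. Phosphorylation read-out: lysates taken at 7 min, probed anti-pS32-IκB, stripped and re-probed for total IκB. Stability read-out: TNFα 10 ng/ml for 20 min, total IκB only. NP-40 lysis (pH 7.4, phosphatase/protease inhibitors), 12.5% SDS-PAGE, nitrocellulose, 5% milk/TBS-T block, primary antibody ≥2 hr.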

recombinant IKKβ = target: T1, recombinant IKKβ (Homo sapiens, UniProt O14920); assay: In vitro IKK assay: 32P incorporation into GST-IκB; format: biochemical; conditions: 30 min at 30°C
T1 sequence (O14920 1-756): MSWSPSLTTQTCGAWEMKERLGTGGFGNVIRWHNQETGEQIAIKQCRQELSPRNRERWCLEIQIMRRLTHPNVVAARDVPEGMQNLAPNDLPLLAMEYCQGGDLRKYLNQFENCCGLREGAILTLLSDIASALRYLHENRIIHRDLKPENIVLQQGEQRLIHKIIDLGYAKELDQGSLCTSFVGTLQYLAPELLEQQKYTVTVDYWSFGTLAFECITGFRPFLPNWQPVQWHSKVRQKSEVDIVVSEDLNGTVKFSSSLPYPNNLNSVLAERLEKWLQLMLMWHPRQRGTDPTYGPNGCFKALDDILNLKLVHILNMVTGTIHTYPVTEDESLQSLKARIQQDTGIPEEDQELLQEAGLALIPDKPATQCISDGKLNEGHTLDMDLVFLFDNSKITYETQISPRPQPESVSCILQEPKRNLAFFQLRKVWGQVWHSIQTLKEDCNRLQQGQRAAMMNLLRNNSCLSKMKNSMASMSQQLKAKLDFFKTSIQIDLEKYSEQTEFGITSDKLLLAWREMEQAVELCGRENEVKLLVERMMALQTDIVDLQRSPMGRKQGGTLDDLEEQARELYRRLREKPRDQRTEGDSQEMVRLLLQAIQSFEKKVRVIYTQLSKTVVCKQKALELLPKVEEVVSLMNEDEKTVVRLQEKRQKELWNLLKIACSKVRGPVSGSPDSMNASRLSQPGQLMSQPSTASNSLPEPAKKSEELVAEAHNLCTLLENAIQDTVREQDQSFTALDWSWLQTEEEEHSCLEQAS
In short: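 Activated recombinant IKKβ (40 ng) in MOPS buffer (pH 7.0) preincubated with test compound for 30 min at room temperature. Mg-ATP mix (100 μM ATP), purified GST-IκBα (5 μg) and [γ-32P]ATP (0.5 μCi) added, then 30 min at 30°C. Reaction stopped by boiling in SDS sample buffer. Samples run on 12.5% SDS-PAGE with Coomassie staining. Read by autoradiography and scintillation counting of excised bands. Controls lacked enzyme or compound.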

A549 cells = assay: Clonogenic assay; format: cell-based, Human; conditions: 9 day incubation
In short: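 A549 cells seeded at 200 cells/well and incubated overnight, then exposed to test compound or DMSO vehicle. Medium and compound replaced every 3 days, for 9 days in total. Cells fixed in 10% TCA for 30 min at 4°C, water-washed, SRB-stained and rinsed with 1% acetic acid. Plates scanned, colonies counted and normalized to DMSO control.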

COc1cc(C=C(C(=O)/C=C/c2ccc(OC)c(OC)c2)C(=O)/C=C/c2ccc(OC)c(OC)c2)ccc1O [Compound 17, (1E,6E)-1,7-bis(3,4-dimethoxyphenyl)-4-(4-hydroxy-3-methoxybenzylidene)hepta-1,6-diene-3,5-dione]
fold greater potency than curcumin in blocking nuclear localization of NF-κB (NF-κB): more than 10 fold
block of IκB phosphorylation and degradation (in words) (IKK): potently block the IκB phosphorylation and degradation in a lower concentration
effect on IKKβ catalyzed incorporation of 32P into GST-IκB (in words) (recombinant IKKβ): dose-dependent inhibition of IKKβ

5-hydroxy-1, 7-bis(4-hydroxy-3-methoxyphenyl)hepta-1, 4, 6-trien-3-one [Curcumin, reference compound]
block of IκB phosphorylation and degradation (in words) (IKK): block IκB phosphorylation and degradation when high concentrations were used
effect on IKKβ catalyzed incorporation of 32P into GST-IκB (in words) (recombinant IKKβ): no obvious effect
concentration with detectable inhibition of colony forming activity (A549 cells): 4 µM

COc1ccc(/C=C/C(=O)C(=Cc2ccc(F)cc2)C(=O)/C=C/c2ccc(OC)c(OC)c2)cc1OC [Compound 21, (1E,6E)-1,7-bis(3,4-dimethoxyphenyl)-4-(4-fluorobenzylidene)hepta-1,6-diene-3,5-dione]
fold greater potency than curcumin in blocking nuclear localization of NF-κB (NF-κB): more than 10 fold
block of IκB phosphorylation and degradation (in words) (IKK): potently block the IκB phosphorylation and degradation in a lower concentration
effect on IKKβ catalyzed incorporation of 32P into GST-IκB (in words) (recombinant IKKβ): dose-dependent inhibition of IKKβ

COc1cc(/C=C/C(=O)C(=Cc2cccc(OC)c2OC)C(=O)/C=C/c2ccc(O)c(OC)c2)ccc1O [Compound 35, (1E,6E)-4-(2,3-dimethoxybenzylidene)-1,7-bis(4-hydroxy-3-methoxyphenyl)hepta-1,6-diene-3,5-dione]
block of IκB phosphorylation and degradation (in words) (IKK): potently block the IκB phosphorylation and degradation in a lower concentration
effect on IKKβ catalyzed incorporation of 32P into GST-IκB (in words) (recombinant IKKβ): dose-dependent inhibition of IKKβ
